CHT allo act – allosterically activates the human high affinity choline transporter | Q9GZV3 | CHT-expressing cells, membrane potential dye, choline EC20; active compounds read high; LV-AA mutant CHT in HEK293 cells | B-score at 10 µM | 310,000 tested, 0.49% active | AID 488977;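 active = initial fluorescence not abnormally high and integrated response B-score, plate-corrected, over 3 SD above library mean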
T cell HTS – T cell immune modulation candidate; 2C CD8+ T cell-vesicle binding, flow cytometry; active compounds read low; 330,000 tested, 0.068% active; response (vesicle binding), % at 7 µM;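 active = response, share of CD8 T cells binding vesicles, and their 90th percentile fluorescence all below set limits, cut at about 80% in these data, passing the limit was not always enough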;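 also: values below 100% mean blocked vesicle binding to the CD8+ T cells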
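Also added: QL9-peptide-loaded Drosophila micro-vesicles bearing Ld, ICAM-1 and B7-1; Test system: purified 2C TCR transgenic mouse naive CD8+ T cells; Measured by: cytometric PE anti-B7-1 and Alexa647 anti-CD8 signals after 1% paraformaldehyde fixation; Timing: binding step 1.5 h, 37 °C, antibody labelling 20 min, ice.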
CHT block – inhibits the human high affinity choline transporter. 310,000 tested, 0.86% active. Q9GZV3. CHT-expressing cells, membrane potential dye, choline response; active compounds read low. B-score at 10 µM. AID 488975;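 active = B-score over 3 SD under the library average, and starting fluorescence ratio not unusually high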;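 also: choline stimulus applied at its EC90 after an EC20 pre-addition; B-score computed on integrated fluorescence ratio after choline addition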
VLA-4 inh – inhibition in a human VLA-4 binding assay. P13612. AID 2557. 330,000 tested, 0.2% active. inhibition, % (about 7 µM as worked out from the volumes in the protocol). VLA-4 expressing cells, ligand binding flow cytometry; in the data active = inhibition above about 50%
Target sequence (P13612 whole entry, looked up): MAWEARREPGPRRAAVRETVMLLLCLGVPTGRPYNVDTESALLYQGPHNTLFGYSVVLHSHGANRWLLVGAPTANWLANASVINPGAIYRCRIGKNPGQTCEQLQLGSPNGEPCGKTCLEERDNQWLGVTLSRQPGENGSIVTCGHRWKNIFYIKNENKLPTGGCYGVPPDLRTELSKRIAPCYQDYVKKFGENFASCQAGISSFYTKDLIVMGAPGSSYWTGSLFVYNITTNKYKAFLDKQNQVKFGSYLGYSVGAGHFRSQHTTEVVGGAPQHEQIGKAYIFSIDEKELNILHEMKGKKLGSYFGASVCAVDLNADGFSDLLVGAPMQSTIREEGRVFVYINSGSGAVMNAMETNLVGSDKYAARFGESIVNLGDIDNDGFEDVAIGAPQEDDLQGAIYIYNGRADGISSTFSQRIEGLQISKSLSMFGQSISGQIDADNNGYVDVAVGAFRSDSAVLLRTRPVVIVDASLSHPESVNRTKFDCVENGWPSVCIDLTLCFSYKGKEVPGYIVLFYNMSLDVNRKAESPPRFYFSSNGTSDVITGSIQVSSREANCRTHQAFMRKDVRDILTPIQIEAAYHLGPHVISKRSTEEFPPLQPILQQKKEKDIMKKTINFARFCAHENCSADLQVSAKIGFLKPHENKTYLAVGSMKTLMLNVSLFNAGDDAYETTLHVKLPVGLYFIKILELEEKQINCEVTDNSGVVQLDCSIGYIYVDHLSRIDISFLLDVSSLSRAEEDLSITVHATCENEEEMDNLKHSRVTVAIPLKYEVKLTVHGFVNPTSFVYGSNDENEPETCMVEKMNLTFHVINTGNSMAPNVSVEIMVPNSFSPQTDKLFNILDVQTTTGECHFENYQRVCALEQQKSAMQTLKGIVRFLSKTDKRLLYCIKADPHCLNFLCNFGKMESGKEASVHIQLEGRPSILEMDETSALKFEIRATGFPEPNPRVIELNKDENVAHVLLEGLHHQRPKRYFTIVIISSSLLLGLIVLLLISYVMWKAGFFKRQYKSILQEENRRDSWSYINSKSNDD
CHT act confirm – confirmation of human choline transporter (CHT) activators. AID 504833. 2,500 tested, 91% active. activation, % at 10 µM. shares compounds with CHT allo act. CHT-expressing cells, membrane potential dye fluorescence (FDSS); % of choline EC20–EC90 response window; HEK293 expressing CHT LV-AA mutant; choline added at its EC20;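 active = primary screen active, with duplicate mean activation above negative control mean plus 3 SD, cut at about 11% in these data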
HEK293 MP dye – counter-screen for CHT activators: effect in parental HEK293 cells. shares compounds with CHT allo act. membrane potential dye fluorescence (FDSS); measured after EC20 choline addition. ratio readout change at 10 µM, hits read low. 2,500 tested, 62% active;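 active = duplicate-averaged ratio beyond 3 SD from buffer wells, up or down, though filed actives are nearly all decreases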
Large screens that a line does not name were inactive (follow-up assays come after a bar, where shown). Most compounds without a hit are left out; they make up all but 1.5% or so of the library.

COc1ccccc1NC(=O)CC(c1ccc(F)cc1)c1ccco1 (centres undefined)	none | CHT act confirm 24 | HEK293 MP dye inactive
Cc1cc(NS(=O)(=O)c2ccc(NC(=O)c3cnc4scc(C)n4c3=O)cc2)nc(C)n1	CHT allo act 6.2 | CHT act confirm 33 | HEK293 MP dye -27
Cc1ccc2c(c1)CCCN2CC(=O)N(C)c1c(N)n(Cc2ccccc2)c(=O)[nH]c1=O	none (no result: CHT allo act, CHT block)
CCCCN1C(=O)C(=O)N(CC(=O)Nc2cc(OCC)c(N3CCOCC3)cc2OCC)C1=O	none
CCCCCCCC[n+]1c(C)n(-c2ccccc2)c2ccc(NC(C)=O)cc21	CHT allo act 10 | CHT act confirm 78 | HEK293 MP dye -33
CC(C)NC(=O)CCCc1ccccc1	none
CC1CCN(c2ccccc2NC(=O)c2ccc(F)cc2)CC1	CHT allo act 9.3 | CHT act confirm 23 | HEK293 MP dye inactive
CCOC(=O)/C(C#N)=C/c1c(N2CCN(c3ccc(OC)cc3)CC2)nc2c(C)cccn2c1=O	none
CC(=O)Oc1ccccc1/C=C/c1ccc2ccccc2[n+]1C	CHT allo act 6.9 | CHT act confirm 48 | HEK293 MP dye -42
O=c1c2cc(Cl)ccc2[nH]c(=S)n1Cc1cccs1	none
COC(=O)c1ccccc1NC(=O)c1cc[n+](C)cc1	none | CHT act confirm 60 | HEK293 MP dye -55
CN1CCN(C(=O)c2cc(=O)c3cc(Cl)cc(Cl)c3o2)CC1	none | CHT act confirm 43 | HEK293 MP dye -42
c1ccc(CN2c3ccccc3-c3nc4ccccc4n3C2c2ccccn2)cc1 (centres undefined)	CHT allo act 6.4 | CHT act confirm 52 | HEK293 MP dye inactive
Nc1c(C(=O)NCCN2CCOCC2)c2nc3ccccc3nc2n1-c1ccc2c(c1)OCO2	none
COC(=O)C(C)Oc1ccc(-c2nccc(-c3ccc(F)cc3)n2)cc1 (centres undefined)	none
O=C(O)/C=C/c1ccc(-n2ccnc2)cc1	none
COc1ccccc1-c1ocnc1C(=O)N1CCN(S(=O)(=O)c2ccc(NC(C)=O)cc2)CC1	none
COc1ccc(CCNC(=O)C(=O)NCC2CCCN2S(=O)(=O)c2ccccc2)cc1OC (centres undefined)	none
O=C(N/N=C/C=C/c1cccc([N+](=O)[O-])c1)c1ccncc1	CHT allo act 7.9 | CHT act confirm 13 | HEK293 MP dye inactive
c1ccc(C[n+]2csc3ccccc32)cc1	none
CCc1c(C)c(C#N)c2nc3ccccc3n2c1N1CCN(c2cc(C)ccn2)CC1	none
COc1ccc(-c2nc3n(c2C)CCC3)cc1	CHT allo act 6.4 | CHT act confirm 57 | HEK293 MP dye -63
CC(=O)c1cc(C#N)c(NCCCN(C)C)nc1C	none | CHT act confirm 54 | HEK293 MP dye -32
CN1CCN(c2nc3ccccc3nc2C(C#N)C(=O)OC2CCCCC2)CC1 (centres undefined)	CHT allo act 8.6 | CHT act confirm 44 | HEK293 MP dye -48
CCN(Cc1ccccc1)C(c1ccc(Cl)cc1)c1nnnn1C(C)(C)C (centres undefined)	CHT allo act 7.2 | CHT act confirm 32 | HEK293 MP dye inactive
CNc1ccc(C(=O)OCC(=O)Nc2ccnn2C(C)C)cc1[N+](=O)[O-]	none (no result: CHT allo act, CHT block)
COc1ccccc1NC(=O)CNC(c1ccccc1)c1ccccc1	CHT allo act 7.5 | CHT act confirm 44 | HEK293 MP dye inactive
COc1cc(-c2nc3cccc(C)n3c2NCC2CCCO2)ccc1O (centres undefined)	CHT allo act 6.7 | CHT act confirm 36 | HEK293 MP dye -40
O=C(CNc1ccc(Br)cc1)Nc1ccc(S(=O)(=O)N2CCCC2)cc1	none (no result: CHT allo act, CHT block)
Cn1ccnc1-c1ccc(-c2nccn2C)cc1	CHT allo act 10 | CHT act confirm 64 | HEK293 MP dye -76
CC(=O)c1c(COC(=O)c2ccccc2Cl)nc2ccccc2[n+]1[O-]	none
CCCCOc1ccc(C(=O)NCC(=O)NNC(=O)c2ccco2)cc1	none (no result: CHT allo act, CHT block)
CCc1ccc(Nc2n[n+](-c3ccccc3)c(-c3ccc(OCc4ccccc4)cc3)s2)cc1	CHT allo act 17 | CHT act confirm inactive | HEK293 MP dye inactive
COCCNc1c2c(nc3ccccc13)CCC2	none | CHT act confirm 44 | HEK293 MP dye -40

Source: PubChem
